Assay results from ChEMBL document CHEMBL2439952, “Synthesis and anti-Trypanosoma cruzi activity of naphthoquinone-containing triazoles: electrochemical studies on the effects of the quinoidal moiety” (Bioorg Med Chem, 2013).

Legend:
[1] = system: Trypanosoma cruzi; assay: Antitrypanosomal activity against trypomastigote form of Trypanosoma cruzi Y assessed as parasite growth inhibition after 24 hrs by Neubauer cell counting method; type: functional, organism-based
[2] = system: Trypanosoma cruzi; assay: Potency index, ratio of benznidazole IC50 to compound IC50 for trypomastigote form of Trypanosoma cruzi Y; type: functional
[3] = Selectivity index, ratio of LC50 for mouse HMC to IC50 for trypomastigote form of Trypanosoma cruzi Y
Procedure, shortened: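 Ratio of 24 h LC50 to 24 h IC50. The LC50 came from PrestoBlue on primary mouse embryo heart muscle cells. The IC50 came from Y strain bloodstream trypomastigotes taken at peak parasitaemia from infected albino mice, isolated by differential centrifugation, and held at 10^7 cells/mL in DME with 10% mouse blood. DMSO was at most 0.5%.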

[4] = Cytotoxicity against mouse HMC after 24 hrs by PrestoBlue staining-based assay; conditions: mouse HMC cells, read-out: LC50
Procedure, shortened: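 Primary heart muscle cells from 18-day-old mouse embryo hearts, dissociated with trypsin and collagenase in PBS pH 7.2. Seeded at 6x10^4 cells/well in RPMI-1640 (pH 7.2), 10% FBS, 2 mM glutamine, 24 h, 37°C. Treated 24 h at 37°C in phenol-red-free supplemented medium. PrestoBlue 5 h, read at 570 and 600 nm. LC50 = concentration damaging 50% of cells versus untreated.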

IC50 [1] | SMILES | also measured
> 2 mM | CCCCCCc1cn(C2C3=C(OC2(C)C)C(=O)c2ccccc2C3=O)nn1 (stereo not given) | –
> 4 mM | O=C1C=C(NCc2cn(CCCN3C(=O)c4ccccc4C3=O)nn2)C(=O)c2ccccc21 | –
> 4 mM | O=C1C(Cl)=C(NCc2cn(CCN3C(=O)c4ccccc4C3=O)nn2)C(=O)c2ccccc21 | –
> 0.5 mM | CCC(C)(O)c1cn(C2CC(C)(C)OC3=C2C(=O)c2ccccc2C3=O)nn1 (stereo not given) | –
> 4 mM | O=C1C=C(NCc2cn(-c3cccc([N+](=O)[O-])c3)nn2)C(=O)c2ccccc21 | –
> 1.5 mM | CC1(C)OC2=C(C(=O)c3ccccc3C2=O)C1n1cc(C2CCCCC2)nn1 (stereo not given) | –
> 4 mM | O=C1C=C(NCc2cn(CCN3C(=O)c4ccccc4C3=O)nn2)C(=O)c2ccccc21 | –
> 4 mM | O=C1C(Br)=C(NCc2cn(-c3cccc([N+](=O)[O-])c3)nn2)C(=O)c2ccccc21 | –
> 3.2 mM | CC1(C)OC2=C(C(=O)/C(=N\O)c3ccccc32)C1n1cc(-c2ccccc2)nn1 (stereo not given) | –
> 4 mM | O=C1C=C(NCc2cn(CCCCN3C(=O)c4ccccc4C3=O)nn2)C(=O)c2ccccc21 | –
0.318 mM | CC1(C)CC(N=[N+]=[N-])C2=C(O1)C(=O)c1ccccc1C2=O (stereo not given) | –
0.0173 mM | CC1(C)OC2=C(C(=O)C(=O)c3ccccc32)C1n1cc(-c2ccccc2)nn1 (stereo not given) | –
> 4 mM | O=C1C(Cl)=C(NCc2cn(CCCN3C(=O)c4ccccc4C3=O)nn2)C(=O)c2ccccc21 | –
> 4 mM | O=C1C(Br)=C(NCc2cn(CN3C(=O)c4ccccc4C3=O)nn2)C(=O)c2ccccc21 | –
> 4 mM | CC1(C)Oc2c(c3nccnc3c3ccccc23)C1n1cc(-c2ccccc2)nn1 (stereo not given) | –
> 4 mM | O=C1C(Br)=C(NCc2cn(CCN3C(=O)c4ccccc4C3=O)nn2)C(=O)c2ccccc21 | –
> 4 mM | CCC(C)(O)c1cn(C2C3=C(OC2(C)C)C(=O)c2ccccc2C3=O)nn1 (stereo not given) | –
> 4 mM | CCCCCc1cn(C2CC(C)(C)OC3=C2C(=O)c2ccccc2C3=O)nn1 (stereo not given) | –
> 4 mM | O=C1C=C(NCc2cn(CN3C(=O)c4ccccc4C3=O)nn2)C(=O)c2ccccc21 | –
> 1.5 mM | CC1(C)Oc2c(c3nc4ccccc4nc3c3ccccc23)C1n1cc(-c2ccccc2)nn1 (stereo not given) | –
> 4 mM | O=C1C(Cl)=C(NCc2cn(CN3C(=O)c4ccccc4C3=O)nn2)C(=O)c2ccccc21 | –
> 4 mM | CC1(C)OC2=C(C(=O)c3ccccc3C2=O)C1n1cc(-c2ccccc2)nn1 (stereo not given) | –
> 4 mM | O=C1C(Br)=C(NCc2cn(CCCN3C(=O)c4ccccc4C3=O)nn2)C(=O)c2ccccc21 | –
> 2 mM | CC1(C)CC(n2cc(C3CCCCC3)nn2)C2=C(O1)C(=O)c1ccccc1C2=O (stereo not given) | –

SMILES | IC50 [1] | also measured
CC1(C)OC2=C(C(=O)C(=O)c3ccccc32)C1n1cc(CNC2=C(Br)C(=O)c3ccccc3C2=O)nn1 (stereo not given) | 0.0068 mM | Ratio IC50 [2]: 15; Ratio LC50/IC50 [3]: 9.3; CC50 at 24 h [4]: 63.1 µM
CC1(C)OC2=C(C(=O)C(=O)c3ccccc32)C1n1cc(CNC2=C(Cl)C(=O)c3ccccc3C2=O)nn1 (stereo not given) | 0.0082 mM | Ratio IC50 [2]: 12; Ratio LC50/IC50 [3]: 34.3; CC50 at 24 h [4]: 282 µM
CC1(C)OC2=C(C(=O)C(=O)c3ccccc32)C1n1cc(CNC2=CC(=O)c3ccccc3C2=O)nn1 (stereo not given) | 0.0808 mM | Ratio LC50/IC50 [3]: < 1.5; CC50 at 24 h [4]: < 125 µM
